Screening results (PubChem)
Myeloid diff 2: induction of myeloid progenitor differentiation, primary screen, cell-based, flow cytometry, MLPCN library | ER-HoxA9 myeloid progenitors, lysozyme-GFP differentiation | calls only at 10 µM | 360,000 tested, 1% active;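 active = normalized GFP-positive differentiation at or above the plate's own cutoff, the solvent-only control mean plus 3 SD; inconclusive = no clear call, values can overlap the other calls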;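 also: cells exposed to compound for four days before flow analysis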
NR2E3 ag-1: inhibitors of NR2E3-RetCOR corepressor binding, primary screen, NR2E3 agonist project, biochemical, TR-FRET, GST-NR2E3, biotin-RetCOR | Photoreceptor-specific nuclear receptor (Homo sapiens), Q9Y5X4 | 1536-well | inhibition of corepressor binding, % at 4.78 µM | 320,000 tested, 0.12% active | AID 2300, 2010;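 active = percent inhibition above the cutoff of mean plus 3 SD of all tested compounds, set per screening campaign, cut at about 20% in these data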
Target sequence (Q9Y5X4 whole entry, looked up): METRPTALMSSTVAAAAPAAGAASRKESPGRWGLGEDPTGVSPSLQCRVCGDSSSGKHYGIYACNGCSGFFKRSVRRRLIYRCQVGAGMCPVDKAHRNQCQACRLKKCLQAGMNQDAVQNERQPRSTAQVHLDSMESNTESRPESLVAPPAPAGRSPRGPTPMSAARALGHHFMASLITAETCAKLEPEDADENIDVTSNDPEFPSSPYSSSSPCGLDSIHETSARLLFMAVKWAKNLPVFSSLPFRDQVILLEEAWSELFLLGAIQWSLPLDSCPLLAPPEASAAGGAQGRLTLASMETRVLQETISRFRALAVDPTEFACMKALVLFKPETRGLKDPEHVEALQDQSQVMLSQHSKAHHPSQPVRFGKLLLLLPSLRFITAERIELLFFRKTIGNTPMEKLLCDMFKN
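System: GST-tagged NR2E3 plus biotinylated RetCOR corepressor; Amount: 1.35 nM GST-tagged NR2E3 final; Dosing: single nominal compound dose of 4.8 µM; Schedule: 5 h incubation at 4 °C; Technique: TR-FRET with europium anti-GST and streptavidin-D2, 340 nm excitation; Controls: biotin wells as high control, 0.6% DMSO wells as low control.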
T cell HTS: modulators of CD8 T cell-vesicle binding, primary screen, mouse 2C CD8+ T cells, flow cytometry; response (vesicle binding), % at 7 µM; 2C CD8+ T cell-vesicle binding; active compounds read low; 330,000 tested, 0.068% active;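 active = response, share of CD8 T cells binding vesicles, and their 90th percentile fluorescence all below set limits, cut at about 80% in these data, passing the limit was not always enough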;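 also: values below 100% mean blocked vesicle binding to the CD8+ T cells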
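incubation = binding step 1.5 h, 37 °C, antibody labelling 20 min, ice | test system = 2C mouse CD8+ T cells | read-out basis = percent CD8+ FL2 mean versus row control | controls = Peptide-free naked vesicles (low) and QL9 vesicles with 0.7% DMSO vehicle (high) | detection = flow cytometry of vesicle-bound cells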
NR2E3 ag-2: NR2E3 agonists in two-hybrid cells, primary screen, cell-based, luminescence, CHO-S, Gal4-NCOR/VP16-NR2E3; inhibition of corepressor binding, % at 3.98 µM; luciferase; Photoreceptor-specific nuclear receptor (Homo sapiens), Q9Y5X4; 360,000 tested, 0.35% active;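 active = inhibition above the mean of all tested compounds plus 3 SD, cut at about 70% in these data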;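 also: higher means lower luciferase signal from less NR2E3 corepressor binding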
GAA850 FXN act: FXN promoter activators, primary screen, cell-based, luciferase luminescence, HEK293 lucGAA850; activation, % at 6 µM; AID 540364, 2011; 360,000 tested, 0.56% active; HEK293 lucGAA850 FXN promoter luciferase reporter, 24 h; percent of 10 µM SAHA response;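 active = activation above the average of all compounds screened plus 3 SD, cutoff fixed separately per campaign, cut at about 7.5% in these data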
NR2E3 agonist cf: NR2E3 agonists, confirmation, biochemical, TR-FRET; activation (reported as inhibition), % at 3.98 µM; shares compounds with NR2E3 ag-1; 360 tested, 39% active; cell-free NR2E3 corepressor release, 5 h; AID 2379, 2010; in the data active = activation above about 20%
PPARg-NCOR2 ag: agonists of PPARg-NCOR2 corepressor interaction, counter-screen for NR2E3 agonist project, biochemical, TR-FRET; 360 tested, 45% active; TR-FRET PPARg-NCOR2 coregulator interaction; shares compounds with NR2E3 ag-1; inhibition, % at 3.98 µM; in the data active = inhibition above about 20%
Large screens that a line does not name were inactive (follow-up assays come after a bar, where shown). Most compounds without a hit are left out; they make up all but 2% or so of the library.

CCOC(=O)COc1cc(Br)c(/C=N/Nc2ccccc2)cc1OC	NR2E3 ag-1 26.0 | NR2E3 agonist cf inactive | PPARg-NCOR2 ag inactive
C(=N\Nc1nc(Nc2ccccc2)nc(N2CCOCC2)n1)/c1c[nH]c2ccccc12	none (no result: Myeloid diff 2, NR2E3 ag-2, GAA850 FXN act)
Cc1ccc(NC(=O)CCCCCC2NC(=O)NC2C)cc1 (stereo not given)	NR2E3 ag-1 86.8 | NR2E3 agonist cf 90.5 | PPARg-NCOR2 ag 91.6
CC1=C(c2ccc(C)cc2)S(=O)(=O)N(CC(=O)O)C1=O	none (no result: T cell HTS)
CCOC(=O)Cc1csc(-n2sc3ccccc3c2=O)n1	NR2E3 ag-1 32.0 | NR2E3 agonist cf inactive | PPARg-NCOR2 ag 22.1
CSc1ccc(CN2CCC2(C)C(=O)NCc2ccc3c(c2)OCO3)cc1 (stereo not given)	none (no result: NR2E3 ag-1, T cell HTS)
CC(C)(C)OC(=O)N1CCN(Cc2ccc(F)c(B(O)O)c2)CC1	Myeloid diff 2 active (no result: NR2E3 ag-1, T cell HTS)
CCC(C)Sc1cccc(-c2nc3cc(C)ccn3c2NCc2ccccc2)c1 (stereo not given)	none
COc1ccc(-c2cc(NC(C)=O)c3ncc(-c4cccc(C(C)=O)c4)n3c2)cc1OC	none (no result: NR2E3 ag-1, T cell HTS)
C=CCc1c(C)nc(SC)nc1Nc1ccc(C)cc1	NR2E3 ag-1 25.0 | NR2E3 agonist cf inactive | PPARg-NCOR2 ag inactive
Cn1cc(Cl)c(-c2n[nH]c(=S)n2-c2ccccc2)n1	NR2E3 ag-1 27 | NR2E3 agonist cf inactive | PPARg-NCOR2 ag inactive
Cc1ccc(CNC(=O)c2cc3c(s2)CN(Cc2ccccc2)C3)cc1	NR2E3 ag-1 20.5 | NR2E3 agonist cf inactive | PPARg-NCOR2 ag inactive
CC1(C)Oc2ccc(C(=O)NC3CCCCC3)cc2N(CC#N)C1=O	none
COc1ccc(C(CNC(=O)COc2cccc(C(F)(F)F)c2)N2CCCC2)cc1 (stereo not given)	NR2E3 ag-1 32 | NR2E3 agonist cf inactive | PPARg-NCOR2 ag inactive
CCCn1c2ccccc2c2nnc(SCCN3CCOCC3)nc21	none
Cc1ccc2ccccc2c1NC(=O)CNCc1ccccc1	none (no result: NR2E3 ag-1, T cell HTS)
COc1ccc(C2C(C(=O)c3ccc(C)o3)=C(O)C(=O)N2Cc2cccnc2)cc1 (stereo not given)	none
N/C(=N\OC(=O)COc1ccc2ccccc2c1Br)c1cccnc1	NR2E3 ag-1 21.4 (no result: Myeloid diff 2, NR2E3 ag-2, GAA850 FXN act) | NR2E3 agonist cf inactive | PPARg-NCOR2 ag inactive
CC(=O)c1sccc1NC(=O)c1ccccc1C(=O)O	NR2E3 ag-1 34 | NR2E3 agonist cf 23 | PPARg-NCOR2 ag inactive
Cc1ccc(C(=O)C2=C(O)C(=O)N(Cc3cccnc3)C2c2ccc(Br)cc2)o1 (stereo not given)	NR2E3 ag-1 20.9 | NR2E3 agonist cf 21.6 | PPARg-NCOR2 ag inactive
COC(=O)c1sc(NC(=S)NNC(=O)c2c(Br)c(C)nn2C)c(C(=O)OC)c1C	Myeloid diff 2 inconclusive, NR2E3 ag-1 62.4 | NR2E3 agonist cf inactive | PPARg-NCOR2 ag inactive
Cc1c(Cl)c(-c2n[nH]c(=S)n2-c2ccc(F)cc2)nn1C	NR2E3 ag-1 21 | NR2E3 agonist cf inactive | PPARg-NCOR2 ag inactive
COc1cnc(-c2ccccc2)nc1Oc1cccc(C)c1	none
CCOC(=O)CCSc1nc(C)cc(C(F)(F)F)c1C#N	Myeloid diff 2 active
O=C(C1=C(O)C(=O)N(Cc2ccco2)C1c1cccnc1)c1cc2ccccc2o1 (stereo not given)	NR2E3 ag-1 38.0 | NR2E3 agonist cf 42.7 | PPARg-NCOR2 ag 42.0
Cc1nc(-c2ccc(Br)cc2)ccc1C(=O)O	NR2E3 ag-1 24.7 | NR2E3 agonist cf inactive | PPARg-NCOR2 ag inactive
CC(=O)c1ccc(OCC(=O)Nc2nnc(C3CC3)s2)cc1	none (no result: NR2E3 ag-1, T cell HTS)
COc1ccc(-c2oc3ccccc3c2C#Cc2cncn2C)cc1	none
COc1ccc(C(c2c(C)[nH]n(-c3ccccc3)c2=O)c2c(C)[nH]n(-c3ccccc3)c2=O)cc1OC	NR2E3 ag-1 29.7 | NR2E3 agonist cf inactive | PPARg-NCOR2 ag 38.9
CCOc1ccc(-c2nc3n(c(=O)c2C#N)CCCS3)cc1	Myeloid diff 2 active
O=c1oc2cc(O)c(Cl)cc2c2ccccc12	NR2E3 ag-1 51.6 | NR2E3 agonist cf 45.8 | PPARg-NCOR2 ag 47.8
N#Cc1ccc(Cl)cc1NC(=O)COC(=O)c1ccc2c(c1)OCCO2	NR2E3 ag-1 35.5 | NR2E3 agonist cf 38.6 | PPARg-NCOR2 ag 40.7
CCCCCCN1C[C@H](O)[C@@H](n2cc(C3CC3)nn2)C[C@@H]1c1ccc(OC)cc1	Myeloid diff 2 active (no result: NR2E3 ag-1, T cell HTS)
CCN(C(=O)COC(=O)c1c2c(nc3ccccc13)/C(=C/c1ccccc1)CC(C)C2)C1CCS(=O)(=O)C1 (stereo not given)	Myeloid diff 2 active
COc1ccccc1-c1cc(C(=O)NC2CCCC2)no1	none
Cc1cc(C(=O)OCC(=O)c2ccc(Br)s2)no1	NR2E3 ag-1 25 | NR2E3 agonist cf inactive | PPARg-NCOR2 ag inactive
Cc1ccc(NC(=O)c2ccc(-c3nn(C)c(=O)c4ccccc34)cc2)cc1	Myeloid diff 2 active
Cc1ccc(C(=O)C2=C(O)C(=O)N(Cc3cccnc3)C2c2ccc(OC(C)C)cc2)o1 (stereo not given)	NR2E3 ag-1 21.7 | NR2E3 agonist cf inactive | PPARg-NCOR2 ag inactive
O=C(NC(=S)Nc1ccc2c(c1)OCCO2)c1cccc(Br)c1	none
Cc1ccc(C(=O)C2=C(O)C(=O)N(Cc3cccnc3)C2c2ccc(Cl)c(Cl)c2)o1 (stereo not given)	NR2E3 ag-1 31.9 | NR2E3 agonist cf 23.1 | PPARg-NCOR2 ag 20.4
O=C1/C(=C\c2cccc(O)c2O)SC(=S)N1Cc1ccccc1	none
COc1ccc(Cl)cc1NC(=O)CN(C)C(=O)c1ccc(N2CCCCC2)c([N+](=O)[O-])c1	none
CC(C)(C)OC(=O)C[C@H]1C/C=C\C[C@@H](CC(=O)N(CCO)Cc2ccccc2)C(=O)N[C@H](Cc2c[nH]c3ccccc23)COC1=O	none (no result: NR2E3 ag-1)
